Insulin prom act: TRM-6 insulin promoter activation; TRM-6 cells, insulin promoter eGFP reporter, imaging; plate-scaled: unstimulated 0, stimulated control 100; activation, % at 2 µM; actives 0.81% (n = 130,000); AID 1296;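 active = activation at 2 µM above a set limit, confirmed on inspection of the cell images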;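 note: share of cells whose green reporter signal exceeds an intensity cutoff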
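Test system: human fetal islet-derived TRM-6 cells with tamoxifen-inducible insulin promoter–eGFP reporter. Compound dosing: 2 µM final, single concentration. Incubation: tamoxifen pre-incubation 15 h overnight, then compound exposure 48 h at 37 °C. Signal: fixed-cell fluorescence microscopy, eGFP plus Hoechst.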
* hit, by the source's call; [ ] = dose if it differs, or a comment. This excerpt belongs to a sample that is enriched for hits.

SMILES	Insulin prom act
CSc1nsc(/C=C/Nc2ccc(C)c(C)c2)c1C#N	669*
CC(=O)Nc1ccc(S(=O)(=O)NCc2csc(-c3cccnc3)n2)cc1	-43
O=C(CSc1nnc(-c2ccncc2)n1-c1ccc(Cl)cc1)N1CCOCC1	2
O=C(O)CC(NC(=O)c1ccc2c(c1)OCO2)c1cccc([N+](=O)[O-])c1 (stereo unspecified)	464*
CCOC(=O)/C=C1\NC(C)(C)Cc2cc(OC)c(OC)cc21	-72
COCC(C)NC(=O)Cc1ccc(F)cc1 (stereo unspecified)	-64
CCSc1nnc(-c2cc(Br)ccc2N=Cc2c(C)[nH]n(-c3ccccc3)c2=O)c(=O)[nH]1	356*
O=C(/C=C/c1ccc2c(c1)OCO2)Nc1ccc(Cl)cn1	-73
CC(C)CC(=O)Nc1nnc(SCC(=O)NCc2ccc3c(c2)OCO3)s1	-9
COC(=O)C1CN(S(=O)(=O)c2ccccc2)CCN1S(=O)(=O)c1ccccc1 (stereo unspecified)	8
O=C(CN1CCN(c2cccc(Cl)c2)CC1)N1CCCC1	-7
Cc1sc2nc(CN(C(=O)NC3CCCCC3)C3CCCCC3)[nH]c(=O)c2c1C	363
O=C(COC(=O)c1cc(-c2cccs2)nn1-c1ccccc1)Nc1ccc(Cl)c([N+](=O)[O-])c1	6
C=CCn1c(CCCNC(=O)c2ccccc2OC)nc2ccccc21	0
CCCn1c(C)cc(C(=O)COc2ccc(-c3nnco3)cc2)c1C	0
CC1=C(C#N)C(NC(=O)c2ccc(Cl)cc2)(C(F)(F)F)C(=O)N1 (stereo unspecified)	3
Cc1ccc(N=Nc2ccc(O)c3ncccc23)cc1C	279*
O=C(Nc1ccccc1)/C(=C\c1cccs1)NC(=O)c1ccccc1	-7
COc1ccc(C2Nc3ccccc3C(=O)N2Cc2ccccc2)cc1CSc1ccccn1 (stereo unspecified)	7
CC1=CCC2C(=O)N(c3ccc(C(=O)N4CCCCCC4)cc3)C(=O)C2C1 (stereo unspecified)	-4
COc1ccccc1COC(=O)Nc1c(C)nn(C)c1Cl	113
CC(C)CNC(=O)CC(c1ccccc1)c1ccccc1	0
Cc1cc(C)n(C(=O)CCCCCCCCC(=O)n2nc(C)cc2C)n1	8
CCOC(=O)c1c(C)oc2ccc(NS(=O)(=O)c3ccc4c5c(cccc35)C(=O)N4)cc12	506*
O=C1C2CC(O)CN2C(=O)N1c1ccccc1 (stereo unspecified)	0
SMILES	Insulin prom act
CC1=CC(C)(C)n2c(O)c(N=N)c3cc(C)cc1c32	-6
CCOc1ccc(NC(=O)CSc2nnc(Cn3cnc4ccccc43)n2C)cc1	327
COC(CNC(=O)c1c[nH]c2ccc(S(=O)(=O)N3CCC4(CC3)OCCO4)cc2c1=O)OC	400*
CC(C)OCCCNC(=O)c1ccccc1Oc1ccccc1	346
COc1ccc(C2N(Cc3ccccc3)CCN2Cc2ccccc2)cc1[N+](=O)[O-]	6
Cc1noc(C)c1CCC(=O)N1CCCC(CCC(=O)NCc2ccccc2F)C1 (stereo unspecified)	-9
CSc1ccccc1C(=O)OCC(=O)NC1CCS(=O)(=O)C1 (stereo unspecified)	0
Fc1ccc(C(c2nnnn2Cc2ccco2)N2CCN(C3CCCCC3)CC2)cc1 (stereo unspecified)	89*
CCOC(=O)c1sc(C)c(C(=O)NCC(C)(C)CN(C)C)c1N	-3
Cc1cc(C)n(-c2nc(Nc3ccccc3)nc(-n3nc(C)cc3C)n2)n1	-6
CCC(NC(=O)COc1ccc([N+](=O)[O-])cc1)c1ccccc1 (stereo unspecified)	-67
COc1cccc(C2C3CN(C)CC=C3C(C#N)=C(N)C2(C#N)C#N)c1OC (stereo unspecified)	147*
CCN(CC)S(=O)(=O)c1ccc(NS(=O)(=O)c2ccc(F)cc2)cc1	-7
OCc1nc2ccccc2n1CC(O)Cn1ccc2ccccc21 (stereo unspecified)	91*
Cc1ccc(N=Nc2c(N)nn3c(C)cc(C)nc23)cc1	-82
NNC(=O)[C@H]1C[C@@H]1c1ccccc1	7
O=C(CCCCCN1C(=O)CCC1=O)Nc1ccc2c(c1)OCO2	475*
Cc1ccc(-c2c[n+](CC(=O)Nc3cc(=O)n(C)c(=O)n3C)c3n2CCC3)cc1	0
CC1(C(=O)NC(=S)N(CCC#N)Cc2cccnc2)CC1(Cl)Cl (stereo unspecified)	-4
CCc1cc2c(-n3nc(C)cc3C)ncnc2s1	343
CCOc1ccc(NC(=S)N2CCCN(Cc3cc(C)ccc3C)C2)cc1	7
CCCNC(=O)NC(=O)CSc1cccc(C(F)(F)F)c1	146
COc1cc2ncnc(NCc3ccc(C)cc3)c2cc1OC	230*
CC(c1ccccc1)N1CCc2[nH]c(=S)[nH]c(=O)c2C1 (stereo unspecified)	-91
CC(C)(C)SCCNC(=O)CSCc1ccc([N+](=O)[O-])cc1	-10
SMILES	Insulin prom act
COc1cc(S(=O)(=O)Nc2cccc(C)c2)ccc1NC(=O)c1cccnc1	-7
COc1ccc(C2CC(c3ccc(Br)cc3)=NN2C(=O)c2cccnc2)cc1 (stereo unspecified)	0
Cc1cc(C)c2[nH]c(=O)c(CN(Cc3cccs3)C(=S)NCC3CCCO3)cc2c1 (stereo unspecified)	-8
Cc1ccnc(NC(=O)C2CCN(S(=O)(=O)c3cccc4nsnc34)CC2)c1	125*
COc1ccc(CC(=O)N2CC(C)CC(C)C2)cc1 (stereo unspecified)	3
Cc1nc(N2CCC(C)CC2)c2nnn(Cc3ccccc3)c2n1	221
N#C/C(=C\Nc1ccccc1SC(F)(F)F)c1nc(-c2ccccc2)cs1	4
C=CCN1C(=O)C(CC(=O)Nc2ccccc2)N(Cc2ccccn2)C1=S (stereo unspecified)	0
O=C(Nc1nc2ccccc2[nH]1)c1ccc(Br)o1	-8
COc1ccc(C)cc1NC(=O)CSc1nnc(CC(=O)Nc2ccccc2C)n1C	-67
C=CCn1c(SCC(=O)NC2CCCCC2)nnc1-c1ccc(OC)cc1	114
Cc1cccc(Oc2ccc(Cl)cc2N)c1	-71
CC(CN(C)Cc1nc(Cc2cccc(C(F)(F)F)c2)no1)CN1CCCC1 (stereo unspecified)	138
Cc1ccc(NC(=O)/C=C/c2ccc([N+](=O)[O-])s2)c(C)c1	179
O=C1/C(=C/c2ccc(F)cc2)CCC1C1CCCC1 (stereo unspecified)	442*
O=C(CSc1nc2ccccc2[nH]1)NCCc1ccc(Cl)cc1	4
Cc1nn(C)c(C)c1/C=N/N=C1\CCC2C3CCc4cc(O)ccc4C3CCC12C (stereo unspecified)	91*
Cc1ccc(CNC(=O)Cn2nnc3ccccc3c2=O)cc1	-8
CCOC(=O)COn1c(SCC(=O)OCC)nc2ccccc2c1=O	4
Cc1ccc(NC(=O)C2CCCN(C(=O)c3ccc(Cl)cc3)C2)c(C)c1 (stereo unspecified)	8
O=C1CCCC(=O)N1c1ccc(O)cc1	267*
CCOC(=O)C1CCN(S(=O)(=O)c2ccc(C)c(C)c2)CC1	206*
C/C(CCc1ccc2c(c1)OCO2)=N\N=C1\NC(=O)CC(C(=O)Nc2ccc(Cl)cc2)S1 (stereo unspecified)	-7
CN1C2C=C3C(C#N)=C(N)C(C#N)(C#N)C(c4ccc(Br)cc4)C3C1CC2 (stereo unspecified)	281
Cc1ccc(N2C(=O)c3cccc4c(Oc5ccccc5[N+](=O)[O-])ccc(c34)C2=O)c(C)c1	0
COC(=O)COc1ccc(S(=O)(=O)Nc2ccc3c(c2)OCO3)cc1Cl	228
Cc1ccc2[nH]c(C)c(CCNC(=O)C3CCCCC3C(=O)OCC(F)(F)F)c2c1 (stereo unspecified)	8

Bioassay records from PubChem BioAssay.
